Compounds with a hit are over-represented: about 2.9% of the library has one in this group of screens.
TRPC4 agonist: activators of mouse TRPC4 channel; Q9QUQ5; HEK293 TRPC4beta/mu-opioid, Fluo4 calcium fluorescence; active compounds read high; B-score at 10 µM; actives 0.49% (n = 310,000);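 active means B-score above 5 SD of library B-scores, and initial fluorescence ratio not above library mean plus 5 SD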;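 further: positive B-score marks a calcium rise read as TRPC4 activation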
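Material: HEK293 stable line with TRPC4beta plus mu-opioid receptor; technique: Fluo4 calcium-sensitive dye fluorescence, kinetic, 1 Hz baseline; timing: Fluo4 dye loading 45 min at room temperature, 110 s recording; controls: assay buffer as low control, maximal DAMGO as high control; read-out: integrated baseline-normalised fluorescence ratio, converted to per-well B score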
TRPC6 inhibitor: blocks the mouse TRPC6 cation channel; Q61143; HEK293-TRPC6, membrane potential dye, ACh-evoked depolarization; active compounds read low; B-score at 10 µM; actives 1.1% (n = 310,000); AID 2553;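 active means B-score under library mean minus 3 SD, initial fluorescence not abnormally high, positive integrated signal ratio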;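 further: B-score derived from integrated fluorescence ratio over the kinetic read; more negative B-score means stronger inhibition of depolarization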
Target sequence (Q61143 whole entry, looked up): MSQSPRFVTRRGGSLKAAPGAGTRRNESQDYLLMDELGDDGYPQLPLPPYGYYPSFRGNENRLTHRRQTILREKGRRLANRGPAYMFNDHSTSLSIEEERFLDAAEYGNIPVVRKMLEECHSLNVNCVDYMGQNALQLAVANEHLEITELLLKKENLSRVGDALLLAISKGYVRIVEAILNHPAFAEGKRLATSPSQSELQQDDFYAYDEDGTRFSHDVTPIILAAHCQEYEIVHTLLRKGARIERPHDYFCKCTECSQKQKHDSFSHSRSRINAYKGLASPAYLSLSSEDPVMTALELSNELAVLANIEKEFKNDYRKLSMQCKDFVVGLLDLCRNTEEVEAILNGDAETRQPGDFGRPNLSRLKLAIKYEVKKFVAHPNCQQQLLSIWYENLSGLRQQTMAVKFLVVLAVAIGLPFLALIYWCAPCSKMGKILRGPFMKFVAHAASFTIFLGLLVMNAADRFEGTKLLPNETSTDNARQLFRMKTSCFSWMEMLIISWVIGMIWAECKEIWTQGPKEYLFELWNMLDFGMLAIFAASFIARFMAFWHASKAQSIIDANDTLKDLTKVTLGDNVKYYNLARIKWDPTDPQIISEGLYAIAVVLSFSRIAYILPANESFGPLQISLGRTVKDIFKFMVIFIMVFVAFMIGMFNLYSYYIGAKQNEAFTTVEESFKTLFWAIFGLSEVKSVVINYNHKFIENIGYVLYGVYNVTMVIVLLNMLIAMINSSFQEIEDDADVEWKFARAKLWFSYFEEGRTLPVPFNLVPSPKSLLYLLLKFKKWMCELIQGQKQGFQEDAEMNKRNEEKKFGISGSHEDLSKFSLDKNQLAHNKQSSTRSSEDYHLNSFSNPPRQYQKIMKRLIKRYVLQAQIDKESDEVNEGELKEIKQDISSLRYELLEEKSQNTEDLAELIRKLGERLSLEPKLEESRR
TRPC6 act: activates the mouse TRPC6 cation channel | AID 2550 | actives 0.13% (n = 310,000) | HEK293-TRPC6 membrane potential dye fluorescence; active compounds read high | B-score at 10 µM;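 active means B-score of the integrated fluorescence ratio above library mean plus 3 SD, and starting fluorescence ratio within library mean plus 5 SD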;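 further: higher score means more depolarization so channel activation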
TRPC4 inh: inhibitors of mouse TRPC4 channel; actives 0.39% (n = 300,000); Q9QUQ5; HEK293 TRPC4beta/mu-opioid, DAMGO-evoked Fluo4 calcium flux; active compounds read low; B-score at 10 µM; AID 2247;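 active means B-score over 3 SD under the library average, no early fluorescence shift, positive overall ratio signal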
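System: stable TRPC4beta/mu-opioid receptor HEK293 cells; Dosing: single-point compound dosing; Measured by: Fluo4 Ca2+ flux fluorescence; Read-out basis: per-well B score of integrated baseline-normalized Fluo4 ratio.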
TRPC4 PAM: allosteric potentiators of mouse TRPC4 channel. HEK293 TRPC4beta/mu-opioid, DAMGO EC20, Fluo-4 Ca2+ flux; active compounds read high. B-score at 10 µM. actives 0.42% (n = 310,000);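 active means B-score of calcium response area above 5 SD of library B-scores, with initial fluorescence ratio within 5 SD of library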;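 further: B-score of integrated fluorescence ratio over time as area under calcium response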
Kir21 block: Kir2.1 (mouse) channel inhibition; HEK293-Kir2.1, FluxOR thallium flux fluorescence; active compounds read low; B-score at 10 µM; actives 0.85% (n = 310,000);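 active means fluorescence ratio B-score at or below minus 3 SD of library scores, with starting-brightness B-score within 2 SD, cut at about -4.2 in these data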;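 further: channel flux triggered by added potassium and thallium sulfate stimulus; B-score of peak minus minimum fluorescence over baseline after thallium stimulus; more negative B-score means stronger Kir2.1 block with less thallium influx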
TRPC4 sel inh 2: second selectivity test of TRPC6 inhibitors: effect on mouse TRPC4; shares compounds with TRPC6 inhibitor; HEK293 TRPC4/MOR, membrane potential dye fluorescence; channel activated by saturating DAMGO dose; inhibition, % at 10 µM; actives 42% (n = 920); AID 2776;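 active means compounds whose fluorescence signal differed from control wells by over 3 SD, either direction, in both duplicate plates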
TRPC4 spec: selectivity of TRPC6 inhibitors: effect on mouse TRPC4; actives 61% (n = 920); activity change, negative = inhibition, % at 10 µM; shares compounds with TRPC6 inhibitor; HEK293 TRPC4/mu-opioid, membrane potential fluorescence; AID 2777;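 active means rise or fall in signal beyond 3 SD of buffer-only wells in both replicate plates, either sign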;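 further: integrated kinetic ratio of fluorescence range over baseline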
HEK293 MPD ctr 2-1: parental HEK293 nonspecific activity of TRPC6 inhibitors, second screen; actives 31% (n = 920); parental HEK293 membrane potential dye fluorescence; maximal acetylcholine challenge after compound addition; AID 2779; shares compounds with TRPC6 inhibitor; signal change vs control, % at 10 µM;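 active means membrane potential signal moving either way by over 3 SD of the maximum-effect control, in both duplicate plates, meaning non-specific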
HEK293 MPD ctr-1: counter-screen for TRPC6 inhibitors: effect in parental HEK293 cells | actives 60% (n = 920) | shares compounds with TRPC6 inhibitor | parental HEK293 membrane potential dye fluorescence | membrane potential signal change, % at 10 µM | AID 2780;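 active means membrane potential signal shifting up or down by more than 3 SD of buffer-only wells, on both duplicate plates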
HEK293 MPD ctr-2: counter-screen for TRPC6 modulators: effect in parental HEK293 cells | shares compounds with TRPC6 inhibitor | membrane potential dye fluorescence | membrane potential signal change, % at 10 µM | actives 51% (n = 2,400);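 active means membrane potential signal moves up or down beyond 5 SD from buffer-only wells, on both duplicate plates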
HEK293 MPD ctr 2-2: second check of TRPC6 modulator effects in parental HEK293 cells; shares compounds with TRPC6 inhibitor; membrane potential dye fluorescence; after compound, maximal acetylcholine stimulation; inhibition, % at 10 µM; actives 14% (n = 2,400); AID 488926;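 active means membrane potential signal drops by more than 5 SD from the mean control signal, in both duplicate plates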;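 further: plate controls were acetylcholine ECmax control wells for no effect and buffer only wells for full effect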
TRPC4/MOR mod: tests whether TRPC6 modulators also affect mouse TRPC4; shares compounds with TRPC6 inhibitor; HEK293 TRPC4/mu-opioid, membrane potential fluorescence; percent change from control (negative = decrease, positive = increase), % at 10 µM; actives 69% (n = 2,400); AID 488927;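 active means membrane potential signal moved up or down beyond 5 SD of buffer control wells, in both duplicate plates, actives on both sides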;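 further: plate controls were assay buffer wells for no effect and DAMGO maximal-effect wells for full effect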
TRPC4 ctr inh 2: second check of whether TRPC6 modulators also affect mouse TRPC4 | HEK293 TRPC4/mu-opioid, membrane potential dye fluorescence; stimulated with maximal-effect DAMGO | shares compounds with TRPC6 inhibitor | AID 488928 | actives 55% (n = 2,400) | inhibition, % at 10 µM;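 active means drop in membrane potential signal beyond 5 SD of the control wells in both duplicate plates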;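 further: TRPC4 counter screen for TRPC6 hits run under conditions tuned for TRPC6 not TRPC4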
TRPC6 inh conf: confirmation of mouse TRPC6 inhibitors | HEK293-TRPC6, membrane potential dye, ACh-evoked depolarization | inhibition, % at 10 µM | AID 488960 | shares compounds with TRPC6 inhibitor | actives 43% (n = 3,300);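 active means fluorescence ratio falls more than 5 SD below the full-stimulation control mean, in both duplicate runs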;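 further: integrated fluorescence ratio of peak minus minimum over baseline after agonist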
TRPC6 act conf: mouse TRPC6 activator confirmation | shares compounds with TRPC6 inhibitor | HEK293-TRPC6 membrane potential dye fluorescence, FDSS | AID 488961 | actives 11% (n = 2,800) | activation, % at 10 µM;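 active means ratio signal rise beyond 5 SD above unstimulated control wells' mean, seen in both duplicate runs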;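 further: plate controls were buffer EC0 wells for no effect and acetylcholine ECmax response for full effect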
Active calls of the source: *; i = inactive; · = no result given.

SMILES	TRPC4 agonist	TRPC6 inhibitor	TRPC6 act	TRPC4 inh	TRPC4 PAM	Kir21 block	HEK293 MPD ctr-2	HEK293 MPD ctr 2-2	TRPC4/MOR mod	TRPC4 ctr inh 2	TRPC6 inh conf	TRPC6 act conf	others
C/C=C/c1ccc(OCC(O)CNCC(c2ccc(OC)cc2)N(C)C)c(OC)c1 (centres undefined)	i	i	i	i	i	0.55	·	·	·	·	·	·
COc1ccc(-c2csc(N(CCCN(C)C)C(=O)c3ccccc3Cl)n2)cc1	i	-7.9*	i	i	i	-2.4	·	·	·	·	59%*	i	TRPC4 sel inh 2=37%*;TRPC4 spec=i;HEK293 MPD ctr 2-1=i;HEK293 MPD ctr-1=i
COc1cc(CCCN2C(=S)NC[C@H]2Cc2ccc(O)cc2)cc(OC)c1OC	i	i	i	i	i	-1.6	·	·	·	·	·	·
CCOC(=O)c1ccc(-c2ccc(CO)o2)cc1	i	i	i	i	i	-0.77	·	·	·	·	·	·
O=C(/C(=C/c1ccc(Cl)cc1)c1nc2ccccc2[nH]1)c1cccs1	i	-6.8*	i	i	i	-1.2	·	·	·	·	i	i	TRPC4 sel inh 2=i;TRPC4 spec=i;HEK293 MPD ctr 2-1=i;HEK293 MPD ctr-1=i
O=C1CSC(c2cccnc2)N1C1CCCCC1 (centres undefined)	i	i	i	i	i	-2	·	·	·	·	·	·
Cc1nnc(-c2ccccc2)c(=O)n1/N=C/c1c(O)ccc2ccccc12	i	-7.3*	i	i	i	0.57	·	·	·	·	80%*	·	TRPC4 sel inh 2=68%*;TRPC4 spec=23%*;HEK293 MPD ctr 2-1=-242%*;HEK293 MPD ctr-1=8.7%*
CCOc1cc(S(=O)(=O)NCc2ccccc2)c(OCC)cc1-n1cnnn1	i	i	i	i	i	-0.36	·	·	·	·	·	·
COc1ccccc1Nc1cc(C(=O)NCCCN2CCOCC2)c2ccccc2n1	i	i	i	i	i	-1.6	·	·	·	·	·	·
CCN1CCN(c2nc3c(C)cccn3c(=O)c2/C=C(\C#N)C(=O)NCCOC)CC1	i	-5.5*	i	i	i	-0.01	-278%*	i	-52%*	i	i	i
COc1ccc(/C=C2\C(=N)N3N=C(CC(=O)N4CCCCC4)SC3=NC2=O)cc1	i	i	12*	i	i	1.8	136%*	i	22%*	i	i	76%*
CCC(Sc1nc(=O)cc(N)n1-c1ccccc1)C(=O)Nc1cc(C)on1 (centres undefined)	i	i	i	i	i	0.31	·	·	·	·	·	·
COCCCn1c(=N)c(C(=O)NCc2ccc3c(c2)OCO3)cc2c(=O)n3ccccc3nc21	i	-10*	i	i	i	1.7	·	·	·	·	i	i	TRPC4 sel inh 2=64%*;TRPC4 spec=-12%*;HEK293 MPD ctr 2-1=30%*;HEK293 MPD ctr-1=i
CCN1C(=O)/C(=C/c2ccc(N3CCCC3)cc2)NC1=S	i	i	30*	i	i	-5.8	359%*	i	235%*	i	i	44%*
COc1ccc(NC(=O)NCCCN2CCC(Cc3ccccc3)CC2)cc1	i	i	i	i	i	-2.8	·	·	·	·	·	·
O=C(NCCCN1CCOCC1)C(=O)N/N=C/c1ccc2c(c1)OCO2	i	-8.3*	i	i	i	0.56	·	·	·	·	i	i	TRPC4 sel inh 2=i;TRPC4 spec=i;HEK293 MPD ctr 2-1=i;HEK293 MPD ctr-1=i
Cc1cccc(Nc2nc(NCc3ccco3)nc(N)c2[N+](=O)[O-])c1	i	i	i	i	i	0.32	·	·	·	·	·	·
COc1cc(CNc2nc3c(C)cc(C)cc3s2)ccc1O	i	i	i	i	i	0	·	·	·	·	·	·
Cc1ccc(CN2CCN(Cc3c(C)nn(-c4ccc(F)cc4)c3C)CC2CCO)o1 (centres undefined)	i	i	i	i	i	0.03	·	·	·	·	·	·
Cc1ccc(NC2=C(N3CCOCC3)C(=O)c3ccccc3C2=O)cc1	i	-5.5*	i	i	i	-0.87	i	i	-31%*	78%*	i	i
COC(=O)c1ccc(CN2CCN(C3CCCC3)C(CCO)C2)cc1 (centres undefined)	i	-9.5*	i	i	i	-0.02	·	·	·	·	63%*	·	TRPC4 sel inh 2=i;TRPC4 spec=2.2%*;HEK293 MPD ctr 2-1=6.0%*;HEK293 MPD ctr-1=4.6%*
CC(=O)Nc1cc(C(=O)N2CCCC2)ccc1Sc1ccc(C)cc1	i	i	i	i	i	0.02	·	·	·	·	·	·
O=C1N/C(=N\S(=O)(=O)Cc2ccccc2)S/C1=C/c1cc([N+](=O)[O-])ccc1O	i	i	13*	i	i	-0.66	177%*	i	33%*	i	i	122%*
Cc1c(C)n(Cc2ccccc2)c2ccc(C(=O)OCCN(C)C)cc12	i	-6*	i	i	i	-9.5*	i	i	i	72%*	56%*	i

Compound activity from PubChem BioAssay.
